The entries come from a sample that favours hits as a whole.
AP ELISA ortho – alternative complement pathway inhibitors, primary screen, biochemical, ELISA, human serum, orthogonally pooled compounds | inhibition, % at 5 µM | 62,000 compounds, 0.08% hits | LPS-coated ELISA, C3 deposition; tested in compound mixtures;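 active = inhibition above 30% in each of the two pooled mixtures holding the compound, so the lower value exceeds 30%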;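 also: 0% = serum in Mg-EGTA without compound and 100% = EDTA serum blank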
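Test system: human serum complement alternative pathway, C3 deposition onto LPS / Medium: Mg2+-EGTA GVB++ buffer containing human serum at 1:15 dilution / Probe or stimulus: Plate-bound LPS / Times: 1 h at 37 °C / Signal: ELISA with HRP anti-human C3 antibody, TMB substrate, absorbance 450 nm / Measure: percent inhibition / Repeats: two pool placements per compound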
D1 mod – D1 CRE-luciferase signal change, two-sided – cell-based, HEK293 D1, dopamine EC30, D1 allosteric modulator project, primary screen. D(1A) dopamine receptor (Homo sapiens), P21728. dopamine EC30 potentiation; actives deviate in either direction. B-score at 10 µM. 58,000 compounds, 5.9% hits;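 active = luminescence count or its row- and column-corrected plate score outside the 99.7% band of the plate's sample wells, on either side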
Target sequence (P21728 whole entry, looked up): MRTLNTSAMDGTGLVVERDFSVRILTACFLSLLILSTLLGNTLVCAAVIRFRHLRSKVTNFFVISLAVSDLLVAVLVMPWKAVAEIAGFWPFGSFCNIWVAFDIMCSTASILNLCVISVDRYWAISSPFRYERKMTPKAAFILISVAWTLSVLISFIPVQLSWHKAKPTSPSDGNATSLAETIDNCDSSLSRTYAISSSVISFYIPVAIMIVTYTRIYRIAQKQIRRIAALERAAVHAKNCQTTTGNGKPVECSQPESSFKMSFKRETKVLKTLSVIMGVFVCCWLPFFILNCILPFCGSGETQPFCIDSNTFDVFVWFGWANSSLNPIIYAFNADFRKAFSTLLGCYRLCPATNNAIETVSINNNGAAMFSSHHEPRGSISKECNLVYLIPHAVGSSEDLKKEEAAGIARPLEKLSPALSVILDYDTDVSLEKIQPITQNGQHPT
DAT uptake mod – changed hDAT dopamine uptake under cocaine IC80, either direction, primary screen, cocaine antagonist project, cell-based, LLC-PK1 hDAT, [14C]-dopamine uptake, MLSMR; 110,000 compounds, 1.3% hits; Sodium-dependent dopamine transporter (Homo sapiens), Q01959; B-score at 10 µM; LLC-PK1 hDAT cells, [14C]-dopamine uptake with cocaine IC80; actives deviate in either direction;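 active = Z score or B-score, a plate-position-corrected score, falls beyond the plate's 99.7% confidence bounds, in either direction; inactive = both scores lie inside the 99.7% bounds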;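 also: scored against the spread of the other compound wells on the same plate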
HEK293 NFkB inh – inhibitors of PMA/ionomycin-induced NF-kB reporter, primary screen, antigen receptor NF-kB inhibitor project, cell-based, HEK-293 luciferase reporter, luminescence | HEK-293 NF-kB luciferase reporter | inhibition, % at 3 µM | 62,000 compounds, 0.21% hits | AID 465, 2006;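 active = inhibition above the mean of all tested compounds plus 3 SD, cut at about 40% in these data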;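 also: 0% = stimulated DMSO wells and 100% = 10 µM reference inhibitor 5653914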
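Reagent: PMA plus ionomycin mix as NF-kB-activating stimulus. Assay system: NF-kB luciferase reporter HEK-293 cells. Technique: luminescence from luciferase substrate reagent. Incubation: 1 h compound pre-incubation, 16 h PMA/ionomycin at 37 °C. Benchmarks: DMSO only as uninhibited control, 10 µM reference inhibitor as full inhibition. Repeats: tested once.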
E coli RNAP – E. coli RNAP inhibitors, biochemical. E. coli RNA polymerase, fluorescence transcription assay. DNA-directed RNA polymerase subunit beta (Escherichia coli (strain K12)), P0A8V2. 62,000 compounds, 0.2% hits. inhibition, %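 (tested at 10 µM)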; in the data active = inhibition above about 20%;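 also: 0% = enzyme without compound and 100% = no enzyme blank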
D1 mod confirm – D1 receptor positive allosteric modulators, retest, confirmation, cell-based, HEK293 D1, CRE-luciferase, duplicate; dopamine EC30 potentiation; stronger effect = higher value; 2,200 compounds, 88% hits; luminescence at 10 µM; shares compounds with D1 mod;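 active = luminescence in either of two replicates above the same-plate mean plus 3 SD of the low-dose dopamine control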
D1 no dopamine – D1 receptor agonism without dopamine, confirmation, mechanism study for D1 allosteric modulator project, cell-based, HEK293 D1, CRE-luciferase, secondary assay 1 | shares compounds with D1 mod | luminescence, no dopamine; stronger effect = higher value | luminescence at 10 µM | 1,900 compounds, 0.8% hits; in the data active = luminescence above about 3900
Isoprot counter – counter-screen for D1 modulators: isoproterenol response in HEK293 cells; AID 647; 2,200 compounds, 63% hits; calls only at 10 µM; shares compounds with D1 mod; HEK293 D1 CRE-luciferase, isoproterenol EC30 counter-screen;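 active = luminescence in either replicate above plate mean of wells with a partly effective reference agonist dose plus 3 SD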;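 also: isoproterenol raises cAMP through native beta-adrenoceptor Gs so signal bypasses D1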
Numbers without * were called inactive; i = inactive; . = no result shown; + = active, no number.

SMILES	AP ELISA ortho	D1 mod	DAT uptake mod	HEK293 NFkB inh	E coli RNAP	D1 mod confirm	D1 no dopamine	Isoprot counter
C=CCn1c(CCCNC(=O)C(C)(C)C)nc2ccccc21	9	-0.051	0.21	6	12	.	.	.
COC(=O)c1cc(NC(=O)CCc2c(C)nc3ncnn3c2C)cc(C(=O)OC)c1	20	5.2*	0.42	18	-4	5564	.	i
C=CCn1c(SCC(=O)N2CCOCC2)nc2sc3c(c2c1=O)CCCC3	2	3.4*	3.1*	17	7	7424*	1576	+
COC(=O)c1ccc(CS(=O)(=O)c2ccccc2C)o1	7	4.6*	-0.27	-4	7	6940	1632	i
CCCS(=O)(=O)N1CCC(C(=O)NCCN(C)Cc2ccccc2)CC1	7	2.6*	-1.6	-2	2	5744	1548	i
CCOC(=O)c1cccnc1SCC(=O)NCc1ccccc1	.	.	0.073	.	.	.	.	.
Cc1cc(C)n(-c2nc(C)nc(NCc3ccccc3)n2)n1	8	6.7*	0.54	.	.	14476*	1636	+
CCN(CC(=O)Nc1c(C(=O)OC)[nH]c2ccc(C)cc12)c1ccc2c(c1)OCO2	9	0.52	0.94	11	10	.	.	.
CCc1nc(N(CC)CC)c2oc3ccccc3c2n1	8	3.2*	-0.17	21	6	3956	.	i
Clc1ccc(OCc2nnc3n2N=C(c2ccc4c(c2)OCCO4)CS3)c(Cl)c1	18	4*	-0.31	-3	-2	9040*	1568	+
CCOc1ncnc2c1oc1nc(CC(C)C)c3c(c12)CC(C)(C)OC3	.	.	0.85	.	.	.	.	.
CCn1c(SCC(=O)NCC(=O)Nc2ccc(F)cc2)nnc1-c1cccs1	18	3*	0.86	8	3	4428	1640	i
Clc1ccccc1Nc1c2c(nc3ncnn13)CCC2	17	2	-0.8	20	3	.	.	.
CN(C)S(=O)(=O)c1cccc(C(=O)Nc2cc(Cl)ccc2O)c1	7	0.11	0.33	3	5	.	.	.
COc1ccc(CNC(=O)c2cnn3c(C(F)F)cc(C)nc23)cc1OC	3	3.9*	0.51	-3	10	8268*	1472	+
CC(C)OC(=O)C(C#N)c1nc2ccccc2nc1N1CCCC1 (stereo unspecified)	.	10*	0.039	.	-12	20752*	1680	+
Cc1cc2c(ncn2C(C)C)c(N)c1C	.	.	0.29	.	.	.	.	.
Cc1ccc(-c2cc(C(F)(F)F)n3ncc(C(=O)N4CCN(C)CC4)c3n2)cc1	7	0.41	0.73	4	4	.	.	.
O=C(NCc1ccc(C(F)(F)F)cc1)C1CC(c2c(Cl)cccc2Cl)=NO1 (stereo unspecified)	.	.	0.26	.	.	.	.	.
CCCCSc1nc(CCC)cc(=O)[nH]1	-8	5.3*	-0.13	.	7	15600*	1616	+
CNC(=O)c1ccsc1NC(=O)c1ccc(Cl)s1	13	4.9*	-0.16	-12	5	16692*	1816	+
Cc1nnc2c3ccccc3c(-c3cccc4ccccc34)nn12	.	.	-0.67	.	.	.	.	.
COc1cccc(-c2cc(C(=O)NCCCn3ccnc3)no2)c1	.	.	-0.078	.	.	.	.	.
O[C@H]1COC2C1OC[C@@H]2O (stereo partly specified)	.	.	0.52	.	.	.	.	.
CCCc1cc2c(=O)c(-c3ccc4c(c3)OCCO4)coc2cc1OC(=O)c1ccco1	.	.	-0.6	.	.	.	.	.
SMILES	AP ELISA ortho	D1 mod	DAT uptake mod	HEK293 NFkB inh	E coli RNAP	D1 mod confirm	D1 no dopamine	Isoprot counter
Cc1cc(-n2nc(C)cc2C)nc(N)n1	17	5.6*	-0.083	5	5	10308*	.	+
O/C(=C\Sc1nnc(Cc2ccccc2)o1)c1ccc(F)cc1	.	.	-0.072	.	.	.	.	.
C=CCn1c(CSCc2ccc(Cl)cc2)nnc1SCC(=O)NCc1ccccc1	.	.	2	.	.	.	.	.
CCOC(=O)c1ccccc1NC(=O)COc1ccccc1	20	13*	-1.2	14	7	16280*	1552	+
Cc1ccc(S(=O)(=O)c2cc3c(=O)n4cccc(C)c4nc3n(Cc3ccco3)c2=N)cc1C	6	1.6	.	22	-8	.	.	.
COc1cccc(-c2nnc(SCC(=O)Nc3cc(C)on3)o2)c1	26	5.7*	-0.3	-4	2	6316*	1520	i
O=C(Nc1ccc(S(=O)(=O)N2CCc3ccccc32)cc1)c1ccc2c(c1)OCO2	1	0.22	0.88	13	1	.	.	.
CCN(CC)S(=O)(=O)c1csc(C(=O)NC2CCCCC2)c1	3	0.89	-0.61	-12	7	.	.	.
COc1ccccc1OC(=O)c1ccc(SC)cc1OC	2	-0.059	0.21	-2	6	.	.	.
CC(=O)OCC1OC(c2ccccc2)C(OC(C)=O)C(OC(C)=O)C1OC(C)=O (stereo unspecified)	17	3.1*	-0.11	12	4	9036*	1700	i
Cc1ccc(S(=O)(=O)c2cc3c(=O)n4ccccc4nc3n(Cc3ccco3)c2=N)cc1	13	5*	0.83	23	-19	15320*	2068	+
C=CCN1C(=O)C2C(C(=O)NC)C3(C)C=CC2(O3)C1C(=O)NCc1ccc(OC)cc1 (stereo unspecified)	20	-0.35	-0.8	5	3	.	.	.
O=C(CSc1nc(-c2ccccc2)c(-c2ccccc2)[nH]1)NCCN1C(=O)CSC1=O	.	.	0.22	.	.	.	.	.
CCOc1ccc(Nc2oc(-c3ccco3)nc2C#N)cc1	16	4*	0.029	10	4	19668*	1436	+

Screening results deposited in PubChem BioAssay by several laboratories.
